An excerpt weighted towards active compounds, which were near 1.9% of everything screened.
GRK2 aptamer HTS: blocks RNA aptamer binding to human GRK2 | P25098 | AID 488847 | inhibition of aptamer binding, % at 10 µM | bead flow cytometry, FAM-aptamer displacement from GRK2 | 330,000 compounds, 0.59% hits;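 active = inhibition of aptamer binding above 40%, roughly 3 SD of noise, on plates passing a quality check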;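 note: median bead fluorescence of bound FAM aptamer so fluorescent compounds give negative values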
Rin1-Abl PPI inh: inhibitors of human Rin1-Abl protein interaction | P00519+Q13671 | TR-FRET Rin1/Abl binding, biochemical | inhibition, % at 7.35 µM | 360,000 compounds, 0.4% hits; in the data active = inhibition above about 5%, passing the limit was not always enough
SR-BI uptake up: SR-BI HDL lipid transfer activation; 320,000 compounds, 0.096% hits; activation, % at 12.5 µM; CHO ldlA[mSR-BI] cells, DiI-HDL uptake fluorescence, 3 h; 100 = double the neutral-control signal; AID 504775;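 active = mean replicate activation of at least 60% and every replicate at or above 60%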;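 note: 0% = median plate neutral-control signal and 100% = twice that signal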
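Material: SR-BI-overexpressing, LDLR-lacking CHO cells; schedule: compound exposure 3 h, 37 °C; reagent: DiI-labelled HDL at 10 µg/mL final; technique: bottom-read fluorescence, 550/595 nm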
SR-BI HDL uptake: mouse SR-BI HDL lipid transfer inhibition; ldlA[mSR-BI] CHO cells, DiI-HDL uptake fluorescence, 3 h; inhibition, % at 12.5 µM; 320,000 compounds, 0.96% hits;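 active = mean replicate inhibition of at least 70% and a set share of replicates each scoring 70 or more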;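 note: 0% = median of neutral control wells and 100% = median of positive control wells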
Rin1 Abl conf: Rin1-Abl interaction inhibition confirmation; 1,300 compounds, 49% hits; inhibition, % at 7.35 µM; TR-FRET Rin1-Abl binding, purified proteins; AID 602124; shares compounds with Rin1-Abl PPI inh
GFP quench: counter-screen for Rin1-Abl inhibitors: GFP fluorescence quenchers; inhibition, % at 6.75 µM; inhibitors/quenchers counterscreen; shares compounds with Rin1-Abl PPI inh; 1,300 compounds, 8.5% hits;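 note: ABL1-eGFP fusion protein alone without its partner RIN1-SBP; 0% = protein with vehicle and 100% = wells lacking protein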
GFP quench DR: GFP fluorescence interference dose response; shares compounds with Rin1-Abl PPI inh; GFP fluorescence interference/quenching counterscreen; IC50, µM; 230 tested, under 10 active; call rule not given here;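 note: ABL1-eGFP fusion protein alone without its RIN1 binding partner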
* marks the source's active call; other numbers are inactive results; . = no result shown. Cut-off read from the data, not from the text of the source, unless noted: active = inhibition above about 6.5%; inactive = the rest.

SMILES	GRK2 aptamer HTS	Rin1-Abl PPI inh	SR-BI uptake up	SR-BI HDL uptake	Rin1 Abl conf	GFP quench	others
Oc1ccc(/C=N/N(c2ccccc2)c2ccccc2)c(O)c1O	3.0	10.4*	-8.7	8.7	5.7	3.7
O=C(NC1(O)C(=O)c2ccccc2C1=O)c1ccccc1	2.0	27.6*	17.1	-17.1	28.5*	2.4	GFP quench DR=>67.5
CC(Oc1ccc(Cl)cc1Cl)C(=O)NNC(=O)c1cccnc1 (stereo not drawn)	0.0	8.9*	-12.5	12.5	-2.1	-0.6
Cc1cc(C)c(NC(=O)COC(=O)c2cc([N+](=O)[O-])ccc2N2CCOCC2)c(C)c1	1.0	0.4	-46.7	46.7	.	.
O=C(NCc1ccc2c(c1)OCO2)c1ccc(Br)cc1	4.0	2.8	-6.2	6.2	.	.
COc1cc(-c2ccc3c(=O)c4ccccc4n(C)c3c2)cc(OC)c1OC	2.0	0.9	-61.6	61.6	.	.
C[C@@H]1CN([C@@H](C)CO)S(=O)(=O)c2ccc(-c3ccccc3)cc2O[C@@H]1CN(C)Cc1ccccc1C(=O)O	.	1.2	.	.	.	.
CC(C)NC(=O)CC1C(=O)NCCN1CC(c1ccccc1)c1ccccc1 (stereo not drawn)	1.0	8.7*	.	.	0.9	-1.3
CN=c1scc(C)n1/N=C/c1cc(Br)c(O)c(OC)c1	0.0	-5.8	-5.0	5.0	.	.
COCC(=O)Nc1ccc2c(c1)[C@@H]1C[C@H](CC(=O)NCc3cccc(F)c3)O[C@@H](CO)[C@@H]1O2	.	49.9*	.	.	-0.1	0.6
CCOC(=O)C1CCCN(C(=O)c2oc3ccccc3c2C)CC1 (stereo not drawn)	.	1.6	.	.	.	.
COc1cccc(CN(C)C(=O)c2cc(S(=O)(=O)N3CCCC3)ccc2C)c1OC	0.0	8.9*	4.6	-4.6	3.7	-1.1
Nc1ccc2c(c1)C(=O)C(=O)c1ccccc1-2	26.0	10.3*	-4.9	4.9	4.9	4.5
CN(Cc1ccc(F)cc1)C(=O)c1ccc(NS(=O)(=O)c2ccccc2)cc1	2.0	9.5*	-3.0	3.0	0.8	-0.1
CC(=O)c1cccc(-c2ccnc3c2CC(C(=O)NCc2ccc(N4CCN(C)CC4)cc2)O3)c1 (stereo not drawn)	.	25.2*	.	.	17.6*	-0.8	GFP quench DR=>67.5
O=C(c1ccccc1)N(CCN1CCOCC1)C1(C(=O)Nc2ccccc2)CCCCC1	7.0	8.5*	6.4	-6.4	-0.6	-0.1
COc1ccc(NC(=O)C2CCCC2)cc1S(=O)(=O)N1CCOCC1	0.0	-1.0	5.4	-5.4	.	.
Cc1sc2ncnc(NCCCN3CCCC3=O)c2c1C	0.0	1.4	-0.8	0.8	.	.
COc1ccc(-n2nc(C(=O)NCC(=O)N(C)Cc3ccccc3)c3ccccc3c2=O)c(OC)c1	1.0	0.6	-6.8	6.8	.	.
CCCCOC(=O)c1ccc(Nc2ncnc3nc[nH]c23)cc1	0.0	0.9	-3.9	3.9	.	.
Cc1nn(Cc2c(Cl)cccc2Cl)c(C)c1NC(=O)c1cnn2c(C(F)F)cc(-c3ccccc3)nc12	0.0	12.3*	-20.6	20.6	-2.0	0.4
O=C(Nc1cccc(Cl)c1)Nc1cccc(C(=O)O)c1	6.0	5.9*	6.5	-6.5	-2.4	-0.4
CN=c1scc(C)n1/N=C/c1ccc(O)c(O)c1O	21.0	35.7*	-9.7	9.7	20.9*	20.4*
O=C(O)CC1(CC(=O)Nc2cccc(C(=O)O)c2)CCCC1	2.0	8.0*	4.0	-4.0	-1.8	-0.3
Cc1ccc(NC(=S)N(CCCN2CCOCC2)Cc2cccnc2)cc1C	3.0	12.4*	21.9	-21.9	-1.6	-1.0
SMILES	GRK2 aptamer HTS	Rin1-Abl PPI inh	SR-BI uptake up	SR-BI HDL uptake	Rin1 Abl conf	GFP quench	others
O=C(Nc1cccc(-c2ccc(N3CCOCC3)nn2)c1)c1ccc([N+](=O)[O-])cc1	1.0	-2.0	-63.4	63.4	.	.
Cc1ncc(C[n+]2csc(C)c2C)c(N)n1	0.0	9.7*	6.6	-6.6	-0.6	-2.7
OC1CCCN(Cc2nc(Cc3ccccc3Cl)no2)C1 (stereo not drawn)	3.0	8.8*	11.9	-11.9	-2.3	-3.4
COc1ccc(C)cc1S(=O)(=O)n1nc(C)cc1C	0.0	8.4*	-14.7	14.7	-2.6	2.0
COc1ccc(C(C)C)cc1S(=O)(=O)n1cnc(C)c1	0.0	8.0*	-1.3	1.3	-3.1	-0.2
N#CCSc1ccccc1NC(=O)COC(=O)C1CCN(C(=O)c2ccc(Cl)cc2)CC1	.	-0.2	.	.	.	.
COc1ccccc1-c1nnc(SCC(=O)NC2CCCCC2)n1C	0.0	2.0	.	.	.	.
O=S1(=O)CC(N2CCC(c3ccccc3)CC2)CN1Cc1ccc(F)cc1 (stereo not drawn)	.	3.9	.	.	.	.
O=C(NCc1ccc(F)cc1)c1cc(C2CCCN(C(=O)CCCc3ccccc3)C2)on1 (stereo not drawn)	.	-0.5	.	.	.	.
CCCCN(C(C)=O)c1c(CC)nc2ccc(C(=O)NCCOc3ccc(OC)cc3)cn12	.	-1.8	.	.	.	.
Cc1ccc(-c2c(C(=O)N/N=C/c3cccs3)nnn2-c2nonc2N)cc1	2.0	1.7	-61.7	61.7	.	.
CCOc1ccc(C(=O)Nc2ccc3c(c2)OCCO3)cc1	1.0	0.6	16.2	-16.2	.	.
CCN(CC)c1ccc(C(=C2C=CC(=[N+](CC)CC)C=C2)c2ccc(N(CC)CC)cc2)cc1	.	19.1*	-89.5	89.5*	17.4*	52.2*
CCCNC(=O)CSc1nc(-c2cccs2)cc(C(F)(F)F)n1	0.0	-2.2	-18.8	18.8	.	.
CCNc1nc(NCC)n2c(SCC(=O)Nc3ccc(F)cc3)nnc2n1	23.0	-0.6	37.8	-37.8	.	.
Nc1ncnc2c1ncn2[C@@H]1O[C@H](C(=O)NS(=O)(=O)c2cccs2)[C@@H](O)[C@H]1O	.	3.7	.	.	.	.
CN1CCN(c2ccc(CNC(=O)C3Cc4c(-c5cccc(F)c5)ccnc4O3)cc2)CC1 (stereo not drawn)	.	6.5*	.	.	4.7	0.7
CCOC(=O)C1(Cc2ccccc2)CCN(Cc2cn[nH]c2-c2ccccc2)CC1	10.0	9.5*	16.3	-16.3	-1.4	-0.6
CN(C)Cc1cc(O)c(CN(C)C)cc1O	7.0	13.4*	6.6	-6.6	2.1	4.3
CN=c1scc(-c2cccs2)n1/N=C/c1ccc(O)c(O)c1O	8.0	8.8*	-24.0	24.0	9.7*	12.6*
O=C(NC1(O)C(=O)c2ccccc2C1=O)c1c(Cl)cccc1Cl	.	13.8*	-0.5	0.5	27.5*	1.9	GFP quench DR=>67.5
CCNc1nc(N2CCCCC2)nc(-n2nnc(C(=O)OCC)c2C)n1	0.0	5.8*	-52.8	52.8	2.4	1.4
CCOC(=O)C1Nc2ccc(C)cc2C2C=CCC12 (stereo not drawn)	.	2.5	-1.9	1.9	.	.
CC(=O)N1CCN(S(=O)(=O)c2cccc(C(=O)N3CCN(S(=O)(=O)c4c(C)c(C)cc(C)c4C)CC3)c2)CC1	.	1.9	.	.	.	.
Cc1c(C(=O)O)c(O)cc2c1C(=O)c1c(O)c([C@@H]3O[C@H](CO)[C@@H](O)[C@H](O)[C@H]3O)c(O)c(O)c1C2=O	7.0	21.3*	4.5	-4.5	26.9*	5.3

From PubChem
